# Published values of several laboratories.
# Lines come from different studies, so protocols differ.
# Effect on: cell growth or viability
Compound,cell line,assay,setting,CC50
O=C(N[C@@H](Cc1ccccc1)C(=O)c1cn(COCc2ccccc2)nn1)[C@H](Cc1ccccc1)NC(=O)N1CCOCC1,MRC-5 SV2,,,> 64 µM
Cc1ncnc2c1c(SC(F)(F)F)cn2[C@@H]1O[C@H](CO)[C@@H](O)[C@H]1O,MRC-5 SV2,resazurin,72 h,36.8 µM
C[C@@H]1O[C@@H](OC[C@H]2O[C@@H](Oc3c(-c4ccc(O)c(O)c4)oc4cc(O)cc(O)c4c3=O)[C@H](O)[C@@H](O)[C@@H]2O)[C@H](O)[C@H](O)[C@H]1O,CEM-GFP,MTT,48 h,> 250 µg/mL
O=C(N[C@@H](Cc1ccccc1)C(=O)c1ncc(-c2ccccc2)o1)[C@H](Cc1ccccc1)NC(=O)N1CCOCC1,MRC-5 SV2,,,> 64 µM
Cc1ccc(C(=O)Nc2ccc(S(=O)(=O)O)c3cc(S(=O)(=O)O)cc(S(=O)(=O)O)c23)cc1NC(=O)c1cccc(NC(=O)Nc2cccc(C(=O)Nc3cc(C(=O)Nc4ccc(S(=O)(=O)O)c5cc(S(=O)(=O)O)cc(S(=O)(=O)O)c45)ccc3C)c2)c1,MRC-5 SV2,resazurin,72 h,> 64 µM
CCCCCCCCCCCCCCCCOP(=O)([O-])OCC[N+](C)(C)C,HaCaT,MTS,24 h,> 20 µM
O=C(N[C@@H](Cc1ccccc1)C(=O)c1ncc(-c2ccccc2)s1)[C@H](Cc1ccccc1)NC(=O)N1CCOCC1,MRC-5 SV2,,,> 64 µM
CCOC(=O)c1cn(CC(c2cn(C)c3ccc(C)cc23)c2cn(C)c3ccc(C)cc23)c(C)c1C(=O)OC,HaCaT,MTS,24 h,> 20 µM
Cc1cn([C@H]2C[C@H](N=[N+]=[N-])[C@@H](CO)O2)c(=O)[nH]c1=O,CEM-GFP,MTT,48 h,> 200 µg/mL
COC(=O)c1c(C)ncn1CC(c1c[nH]c2ccccc12)c1c[nH]c2ccccc12,HaCaT,MTS,24 h,> 20 µM
N=C(N)c1ccc(/N=N/Nc2ccc(C(=N)N)cc2)cc1,MRC-5 SV2,resazurin,72 h,> 64 µM
